Reference: ChEMBL document CHEMBL1135685, “Tumor-specific novel taxoid-monoclonal antibody conjugates” (J Med Chem, 2002)
pIC50: −log10 of the molar value.

Key:
Format in all cases: functional, cell-based
[1] = test system: A-431; assay: In vitro cytotoxicity of compound against human A431 (epidermoid) cancer cell line after 72 hr of drug exposure; settings: A-431, 72 h
In short: (§1)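 Cytotoxicity was measured as an IC50 on a panel of human cancer lines: A431 (epidermoid), A549 (non-small-cell lung), MCF7 (breast) and MCF7-MDR (breast). The parent, unmodified taxoids were tested on the same lines.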

[2] = test system: NCI/ADR-RES; assay: In vitro cytotoxicity of compound against human MCF-7-MDR (breast) cancer cell line after 72 hr of drug exposure; in short: as §1
[3] = test system: A549; assay: In vitro cytotoxicity of compound against human A549 (non small cell lung) cancer cell line after 72 hr of drug exposure; settings: A549, 72 h; in short: as §1

Work on CCC(=O)O[C@H]1C(=O)[C@@]2(C)[C@H]([C@H](OC(=O)c3ccccc3)[C@]3(O)C[C@H](OC(=O)[C@H](O)[C@H](C=C(C)C)NC(=O)OC(C)(C)C)C(C)=C1C3(C)C)[C@]1(OC(C)=O)CO[C@@H]1C[C@@H]2O yielded a pIC50 [1] of 10.05, a pIC50 [2] of 8.66 and a pIC50 [3] of 10.00.

CSSCCC(=O)O[C@H]1C(=O)[C@@]2(C)[C@H]([C@H](OC(=O)c3ccccc3)[C@]3(O)C[C@H](OC(=O)[C@H](O)[C@H](C=C(C)C)NC(=O)OC(C)(C)C)C(C)=C1C3(C)C)[C@]1(OC(C)=O)CO[C@@H]1C[C@@H]2O gave a pIC50 [1] of 9.30 and a pIC50 [3] of 9.10.

CSSCCC(=O)O[C@H]1C[C@H]2OC[C@@]2(OC(C)=O)[C@H]2[C@H](OC(=O)c3ccccc3)[C@]3(O)C[C@H](OC(=O)[C@H](O)[C@H](C=C(C)C)NC(=O)OC(C)(C)C)C(C)=C([C@@H](OC(=O)N4CCOCC4)C(=O)[C@]12C)C3(C)C showed a pIC50 [1] of under 8.52.

CCC(=O)O[C@H]1C(=O)[C@]2(C)[C@@H](OC(=O)CCSSC)C[C@H]3OC[C@@]3(OC(C)=O)[C@H]2[C@H](OC(=O)c2ccccc2)[C@]2(O)C[C@H](OC(=O)[C@H](O)[C@H](C=C(C)C)NC(=O)OC(C)(C)C)C(C)=C1C2(C)C showed a pIC50 [1] of 8.70.

CCC(=O)O[C@H]1C(=O)[C@@]2(C)[C@H]([C@H](OC(=O)c3ccccc3)[C@]3(O)C[C@H](OC(=O)[C@H](OC(=O)CCSSC)[C@H](C=C(C)C)NC(=O)OC(C)(C)C)C(C)=C1C3(C)C)[C@]1(OC(C)=O)CO[C@@H]1C[C@@H]2O was tested, and the pIC50 [1] was under 8.52 and the pIC50 [3] was 9.05.

In the case of CSSc1cccc(C(=O)O[C@H]2C(=O)[C@@]3(C)[C@H]([C@H](OC(=O)c4ccccc4)[C@]4(O)C[C@H](OC(=O)[C@H](O)[C@H](C=C(C)C)NC(=O)OC(C)(C)C)C(C)=C2C4(C)C)[C@]2(OC(C)=O)CO[C@@H]2C[C@@H]3O)c1, the pIC50 [1] was under 8.52 and the pIC50 [3] was under 8.52.

CSSc1cccc(C(=O)O[C@H]2[C@@H]3[C@]4(OC(C)=O)CO[C@@H]4C[C@H](O)[C@@]3(C)C(=O)[C@H](OC(C)=O)C3=C(C)[C@@H](OC(=O)[C@H](O)[C@H](C=C(C)C)NC(=O)OC(C)(C)C)C[C@]2(O)C3(C)C)c1 was tested, and the pIC50 [1] was under 8.52 and the pIC50 [3] was under 8.52.

Work on CSSCC(=O)O[C@H]1C(=O)[C@@]2(C)[C@H]([C@H](OC(=O)c3ccccc3)[C@]3(O)C[C@H](OC(=O)[C@H](O)[C@H](C=C(C)C)NC(=O)OC(C)(C)C)C(C)=C1C3(C)C)[C@]1(OC(C)=O)CO[C@@H]1C[C@@H]2O yielded a pIC50 [1] of 9.15 and a pIC50 [3] of 9.10.

Work on CC(=O)O[C@H]1C(=O)[C@@]2(C)[C@H]([C@H](OC(=O)c3ccccc3)[C@]3(O)C[C@H](OC(=O)[C@H](O)[C@@H](NC(=O)c4ccccc4)c4ccccc4)C(C)=C1C3(C)C)[C@]1(OC(C)=O)CO[C@@H]1C[C@@H]2O [PACLITAXEL] yielded a pIC50 [2] of 6.52.
